hK5 inh – human KLK5 protease inhibitors, primary screen, biochemical, 1536-well; recombinant hK5, fluorogenic AMC substrate cleavage; inhibition, % at 5 µM; 210,000 tested, 0.59% active;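 active means inhibition of 40% or more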;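 further: 0% = enzyme controls without compound and 100% = no-enzyme blanks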
Furin inh – human furin inhibitors, primary screen, biochemical, fluorescence intensity; inhibition, % at 20 µM or 30 µM; 220,000 tested, 0.061% active; purified furin, fluorogenic substrate cleavage; P09958; AID 463115, 2010; in the data active means inhibition above about 25%
Thrombin inh – human alpha-thrombin inhibitors, primary screen, counter-screen for coagulation protease inhibitor project, biochemical, 1536-well, fluorogenic AMC substrate | Prothrombin (Homo sapiens), P00734 | Boc-VPR-AMC fluorogenic substrate cleavage | inhibition, % at 5 µM | 220,000 tested, 0.26% active | AID 1046, 2008;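 active means inhibition at or above 40%; inactive means inhibition below 40%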;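 further: 0% = enzyme with no compound and 100% = wells without enzyme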
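System: Human alpha-thrombin protein | Medium: pH 7.5 Tris (50 mM) with NaCl 150 mM, Tween 20 0.05% | Times: Enzyme reaction carried out at room temperature | Detection: AMC fluorescence, 355/460 nm | Evaluation: Percent inhibition scaled between no-compound controls and no-enzyme blanks | Benchmarks: Enzyme without compound as high, wells lacking enzyme as low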
FXIa inh 1536 – human FXIa protease inhibitors, primary screen, biochemical, 1536-well | purified FXIa, Boc-Glu-Ala-Arg-AMC fluorogenic substrate | inhibition, % at 5 µM | 220,000 tested, 0.14% active | AID 798, 2007;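 active means inhibition of at least 40%; inactive means inhibition below 40%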;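 further: fluorescence of freed AMC excited at 355 nm; 0% = enzyme without compound and 100% = no enzyme blank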
Calpain2 inh – inhibitors of pig calpain II, primary screen, biochemical, fluorogenic peptide substrate, 1536-well; purified calpain II, 30 min; inhibition, % at 16 µM; AID 1236, 2008; 220,000 tested, 0.37% active;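 active means inhibition above about 50%, limit read from the data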
FXIIa inh 1536 – human FXIIa protease inhibitors, primary screen, biochemical, 1536-well. Coagulation factor XII (Homo sapiens), P00748. purified FXIIa, Boc-QGR-AMC fluorogenic substrate, 2 h. inhibition, % at 5 µM. 220,000 tested, 0.3% active; in the data active means inhibition above about 40%;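 further: 0% = enzyme with no compound and 100% = blank without enzyme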
Target sequence (P00748 20-372 limits assumed): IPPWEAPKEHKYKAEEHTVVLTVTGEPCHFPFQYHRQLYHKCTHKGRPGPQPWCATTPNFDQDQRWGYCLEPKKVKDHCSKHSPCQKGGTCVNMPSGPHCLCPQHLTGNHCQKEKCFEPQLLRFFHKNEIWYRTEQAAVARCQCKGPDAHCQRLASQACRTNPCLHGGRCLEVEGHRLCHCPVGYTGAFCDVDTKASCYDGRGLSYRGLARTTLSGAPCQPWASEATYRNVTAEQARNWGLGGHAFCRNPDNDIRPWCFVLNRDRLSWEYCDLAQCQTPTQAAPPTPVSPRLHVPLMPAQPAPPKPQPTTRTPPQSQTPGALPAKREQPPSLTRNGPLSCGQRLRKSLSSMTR
Target sequence (P00748 373-615 limits assumed): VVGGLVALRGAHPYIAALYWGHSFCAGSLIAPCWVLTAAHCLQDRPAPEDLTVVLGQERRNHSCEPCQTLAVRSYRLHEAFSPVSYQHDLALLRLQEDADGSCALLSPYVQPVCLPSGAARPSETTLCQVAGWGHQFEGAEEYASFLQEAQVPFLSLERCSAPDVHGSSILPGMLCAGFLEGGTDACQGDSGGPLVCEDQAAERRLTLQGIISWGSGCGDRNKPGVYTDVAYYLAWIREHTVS
* = called active by the depositor; i = inactive; / = no result shown. In the library only some 1.4% were active in any assay of this set; here they are far more common.

SMILES	hK5 inh	Furin inh	Thrombin inh	FXIa inh 1536	Calpain2 inh	FXIIa inh 1536
COc1cccc(N2CCN(C(=O)CN(C)S(=O)(=O)c3ccc4c(c3)CCC(=O)N4)CC2)c1	2.1	-17.4	-2.2	14.7	29.1	14.0
O=C(Nc1cccc(-c2nnc(-c3ccco3)o2)c1)c1ccccc1	-8.9	-12.9	-2.6	0.1	78.7*	12.1
CNc1ccncc1S(=O)(=O)NC	-17.8	-9.1	-5.3	4.3	22.5	4.3
COc1ccccc1NC(=O)c1sc2ncn(Cc3cccc4ccccc34)c(=O)c2c1C	-15.8	-7.6	-7.0	2.6	-54.7	10.9
COc1ccccc1C(=O)NNC(=O)c1ccc(F)cc1	60.7*	-10.6	17.6	2.9	26.5	8.6
CCOC(=O)c1c(NC(=O)C(C)Sc2cccc[n+]2[O-])sc2c1CCN(Cc1ccccc1)C2 (stereo unspecified)	-1.1	-15.8	-0.4	-0.9	-47.9	6.5
COc1ccc(-c2cc(C(=O)NCc3cn(C)nc3C)c3ccccc3n2)cc1OC	-8.5	-14.1	-0.6	8.3	52.3*	14.2
CNC(=O)NNC(=O)c1nc(-c2ccccc2)c(C)o1	42.3*	3.0	24.5	33.0	5.0	26.9
COc1cc(S(=O)(=O)N2CCOCC2)ccc1NC(=O)COC(=O)c1ccccn1	-13.1	-16.8	69.9*	2.0	-6.0	8.1
CCNC1=C(Cl)C(=O)c2ccccc2C1=O	-13.8	-3.2	-3.8	3.0	50.2*	5.1
CC(C)[C@H](NS(=O)(=O)c1cccc(Cl)c1)C(=O)OCC(=O)N1CCN(c2ccccc2)CC1	-15.2	-20.4	-7.6	-8.3	-1.5	7.1
NC(=O)c1c(N)sc2c1CCC2	17.3	0.0	20.2	8.0	5.5	41.2*
O=C(Nc1cc(=O)[nH]c2ncnn12)c1ccco1	56.6*	1.2	23.4	22.8	14.5	41.6*
O=C(Cn1nc(C(F)F)cc1C(F)F)NNC(=S)Nc1ccc(F)cc1	-222.9	-1.6	50.2*	-3.5	11.0	-17.2
CCOc1cc(/C=N/Nc2ccc(C(=O)O)cc2)ccc1OC(=O)c1ccccc1C	5.8	-15.7	2.1	3.6	81.5*	7.1
NS(=O)(=O)c1ccc(CCNC(=O)Cc2ccccc2[N+](=O)[O-])cc1	20.6	-4.0	52.4*	58.6*	-11.7	59.3*
COc1cc(CNCCN2CCOCC2)ccc1OCc1ccccc1Cl	-16.9	-9.7	0.7	2.9	6.2	8.3
CCCSCCCNC(=O)Cn1cc2c(n1)CCCCC2	18.4	-10.4	-7.4	-4.4	-27.1	5.8
Cc1ccc(N/C=C2\C(=O)N(c3ccc(F)cc3F)C(c3cccnc3)S2(=O)=O)cc1 (stereo unspecified)	-2.0	-18.6	-3.6	-0.8	-9.0	4.7
COc1cc(Cl)c(S(=O)(=O)N2CC(C)OC(C)C2)cc1Cl (stereo unspecified)	53.8*	-15.0	25.7	12.7	3.7	32.0
COc1ccc(N2C(=O)CSC2c2cccc(OC)c2OC)cc1 (stereo unspecified)	39.1	-9.4	42.3*	8.2	26.2	16.8
COc1ccc(S(=O)(=O)N2CCOCC2)cc1NC(=O)COC(=O)C1=COCCO1	8.2	-29.8	9.7	4.4	-17.1	15.9
C=CCn1c(Sc2nc(C)cs2)nc2c1c(=O)[nH]c(=O)n2C	-22.1	-17.0	-3.0	-3.1	53.2*	3.0
CCC(CC)C(=O)OCC(=O)Nc1ccc(S(=O)(=O)N2CCOCC2)cc1OC	-13.6	-13.4	5.0	-6.0	1.3	12.9
Cc1cccc(C(=O)NCCc2ccc(S(N)(=O)=O)cc2)c1[N+](=O)[O-]	-15.5	-18.4	-2.4	7.0	2.5	13.3
SMILES	hK5 inh	Furin inh	Thrombin inh	FXIa inh 1536	Calpain2 inh	FXIIa inh 1536
Cc1oc(C(C)(C)C)cc1C(=O)Nc1ccc2c(c1)OCO2	1.3	-23.1	1.3	-2.9	1.5	8.4
COc1ccc(-n2c(SCC(=O)Nc3cc(C)on3)nc3c(c2=O)SCC3)cc1	101.8*	-2.1	22.2	11.8	-2.1	17.7
CCS(=O)(=O)c1c(S(=O)(=O)CC)c2ccccn2c1C(N)=O	31.4	-19.4	-10.4	1.6	0.5	0.6
Cc1ccc(C)c(C(=O)c2c(C)nc3sccn23)c1	43.6*	-8.5	21.7	4.1	20.6	26.3
O=[N+]([O-])c1cncc([N+](=O)[O-])c1Nc1ccccc1Cl	16.0	-5.7	11.5	30.1	17.1	44.1*
C=CCNC(=S)Nc1cccc2ccccc12	8.2	-13.9	9.8	5.6	-1.2	13.0
C/C(N)=C(/C#N)C(=O)CSc1nc2cc(Cl)ccc2s1	-23.0	-5.5	41.2*	-11.5	-164.0	2.9
CC(OC(=O)CCC(=O)c1cccs1)C(=O)Nc1ccccc1[N+](=O)[O-] (stereo unspecified)	-14.9	-11.9	37.7	-5.0	10.2	-0.2
COc1cccc2cc(/C(=N/O)c3ccccc3)oc12	-5.8	-16.0	4.7	-2.7	-2.1	7.1
NC(=O)c1c(NC(=O)Cn2nc(C(=O)O)c3ccccc3c2=O)sc2c1CCC2	6.3	-23.8	4.4	0.5	4.7	12.2
O=C(c1ccc2c(c1)N(Cc1ccccc1F)C(=O)c1ccccc1S2)N1CCOCC1	3.4	-17.4	-0.1	3.0	-6.2	8.2
Nc1nc(CSC(=S)N2CCOCC2)nc(Nc2ccccc2)n1	-22.8	-11.3	-8.5	-7.2	-4.9	2.4
CCOC(=O)C(C)Oc1c(C(=O)OC)sc2ncccc12 (stereo unspecified)	1.6	-12.8	-0.4	-0.5	-25.8	8.0
COc1cc(C(=O)OC2CCCCC2=O)cc(OC)c1C (stereo unspecified)	-15.4	0.1	-2.3	-0.3	-30.9	3.3
COc1ccc(C2c3c(-c4cc(Cl)c(C)cc4O)n[nH]c3C(=O)N2Cc2cccnc2)cc1OC (stereo unspecified)	18.7	-11.5	57.4*	9.5	-138.1	25.2
Cc1cccc(OCc2n[nH]c(=S)n2C2CCCCC2)c1	-4.8	-5.7	-2.3	22.2	61.3*	5.9
Cc1nn(Cc2ccc(Br)cc2)c(C)c1NC(=O)c1nn(C)cc1Cl	-9.8	-15.0	-3.1	-2.1	13.2	5.7
CS(=O)(=O)NCCCNc1ccc(C(F)(F)F)cc1[N+](=O)[O-]	1.6	-5.7	2.1	1.7	8.2	7.7
COc1cc(C(=O)NC(=S)N(C)Cc2ccccc2)cc(OC)c1OC	35.6	-7.4	18.9	101.5*	15.5	26.3
COc1ccccc1C(=O)Nc1ccc(C(=O)c2ccccc2)cc1	-13.9	-7.0	-1.7	-4.0	66.8*	2.7
Cc1ccccc1-n1c(SCc2c(C)noc2C)nnc1-c1cccnc1	51.6*	-9.9	33.2	6.1	-0.8	14.9
CC(C)CNS(=O)(=O)c1ccc(CCC(=O)Nc2cc(Cl)ccc2Oc2ccccc2)cc1	-3.5	-8.1	-5.5	-9.1	71.2*	-2.2

Screens from PubChem BioAssay.
